Assay results: ChEMBL document CHEMBL1133679, “Synthesis and cytotoxicity of 4-amino-5-oxopyrido[2,3-d]pyrimidine nucleosides” (J Med Chem, 2000)

Tests used:
Format in all cases: functional, cell-based
[1] = Cytotoxicity that caused a 50% reduction in absorbance at 490 nm in normal human fibroblast (NHF) cells using MTS assay.
In short: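 Normal human dermal fibroblasts were cultivated in FGM medium and seeded at 4×10^3 cells per well. Exposure was 0.78–100 μM, diluted in medium from 100 mM DMSO stocks, with a 1% DMSO control. Formazan absorbance at 490 nm was measured by MTS after 72 h. EC50 is the concentration halving absorbance relative to untreated cells.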

B16 = experiment: Cytotoxicity that caused a 50% reduction in absorbance at 490 nm in B16 mouse melanoma cells using MTS assay.
In short: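 Compounds taken from 100 mM DMSO stocks and diluted in culture medium. Cells seeded at 4×10^3 per well and exposed to 0.78–100 μM. A 1% DMSO control was run in parallel. MTS reagent added after 72 h and formazan read at 490 nm. EC50 is the concentration giving 50% absorbance reduction versus untreated cells.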

[2] = Cytotoxicity that caused a 50% reduction in absorbance at 490 nm in human prostate cancer HTB-81 cells using MTS assay.
In short: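 DU-145 (HTB-81) prostate cancer cells were grown in MEM with 10% fetal bovine serum and 2 mM L-glutamine. They were plated at 4×10^3 per well and treated at 0.78–100 μM from 100 mM DMSO stocks diluted in medium, with a 1% DMSO control. MTS read at 490 nm after 72 h. EC50 is the 50% absorbance drop versus untreated cells.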

Structure (SMILES) | EC50 ([1]; Homo sapiens) [µM] | EC50 (B16; Mus musculus, B16) [µM] | EC50 ([2]; Homo sapiens, HTB-81) [µM] | EC50 [1] [µM] | EC50 (B16; b16) [µM] | EC50 ([2]; htb-81) [µM]
Nc1ncnc2c1c(=O)ccn2[C@@H]1O[C@H](CO)C[C@H]1O | 9.5 | 19 | 2.6 |  |  | 
COc1cccc2c1C(=O)c1c(O)c3c(c(O)c1C2=O)C[C@@](O)(C(C)=O)C[C@@H]3O[C@H]1C[C@H](N)[C@H](O)[C@H](C)O1 [DAUNORUBICIN] | 0.22 | 0.16 | 0.058 |  |  | 
Nc1ncnc2c1c(=O)ccn2C1CCC(CO)O1 (stereo unspecified) | 60.5 | 47.1 | 43.3 |  |  | 
Nc1ncnc2c1c(=O)ccn2[C@@H]1O[C@H](CO)[C@@H](O)[C@H]1O (stereo in doubt; 1b-L) |  |  |  | > 100 | > 100 | > 100
N=c1ncn(C2OC(CO)[C@@H](O)[C@@H]2O)c2nccc(O)c12 (stereo partly specified) | > 100 | > 100 | > 100 |  |  | 
C[C@@]1(O)[C@@H](CO)OC(n2ccc(=O)c3c(N)ncnc32)[C@@H]1O (stereo partly specified) | 10.4 | 31.6 | 4.44 |  |  | 
C=C[C@]1(CO)OC(n2ccc(=O)c3c(N)ncnc32)[C@H](O)[C@@H]1O (stereo partly specified) | 76.8 | 99.7 | 34.2 |  |  | 
N=c1ncn(C2O[C@H](CO)[C@@H](O)[C@H]2O)c2nccc(O)c12 (stereo partly specified) | 7.3 |  | 7.3 |  |  | 
C=CC[C@@H](O)[C@H]1OC(n2ccc(=O)c3c(N)ncnc32)[C@H](O)[C@@H]1O (stereo partly specified) | 72 | 66.3 | 35.3 |  |  | 
CC[C@@H](O)[C@H]1O[C@@H](n2ccc(=O)c3c(N)ncnc32)[C@H](O)[C@@H]1O.CC[C@H](O)[C@H]1O[C@@H](n2ccc(=O)c3c(N)ncnc32)[C@H](O)[C@@H]1O (mixture of isomers) | 18.9 | 16.3 | 17.3 |  |  | 
C=C1[C@@H](O)[C@H](n2ccc(=O)c3c(N)ncnc32)O[C@@H]1CO | 41.1 | 60.5 | 31.1 |  |  | 
Nc1ncnc2c1c(=O)ccn2C1O[C@H](CO)[C@H](O)[C@H]1O (stereo partly specified) | 20.7 | 5.9 | 0.73 |  |  | 
Nc1ncnc2c1c(=O)ccn2[C@@H]1OC(CO)(CO)[C@@H](O)[C@H]1O | > 100 | > 100 | > 100 |  |  | 
C#C[C@]1(O)C(n2ccc(=O)c3c(N)ncnc32)O[C@H](CO)[C@H]1O (stereo partly specified) | 65.1 | 81 | 29.3 |  |  | 
CCC[C@@H](O)[C@H]1OC(n2ccc(=O)c3c(N)ncnc32)[C@H](O)[C@@H]1O (stereo partly specified) | 41.1 | 51.6 | 20.4 |  |  | 
Nc1ncnc2c1c(=O)ccn2[C@@H]1O[C@H](CO)[C@@H](O)[C@H]1O (stereo in doubt; 1b) |  |  |  | 0.08 | 0.06 | 0.06
Nc1ncnc2c1c(=O)ccn2C1O[C@H](CO)[C@@H](O)[C@@H]1O (stereo partly specified) | 23.2 | 33.2 | 21.9 |  |  | 
C=C1[C@H](n2ccc(=O)c3c(N)ncnc32)O[C@H](CO)[C@H]1O | > 100 | > 100 | > 100 |  |  | 
Nc1ncnc2nccc(O)c12 | > 100 | > 100 | > 100 |  |  | 
Nc1ncnc2c1c(=O)ccn2[C@H]1C[C@H](O)[C@@H](CO)O1 | 5 | 11.3 | 3.9 |  |  | 
N#Cc1cn([C@@H]2O[C@H](CO)[C@@H](O)[C@H]2O)c2ncnc(N)c12 [TOYOCAMYCIN] | 0.004 | 0.005 | 0.012 |  |  | 
C[C@]1(CO)OC(n2ccc(=O)c3c(N)ncnc32)[C@H](O)[C@@H]1O (stereo partly specified) | 29.9 | 55.5 | 19.7 |  |  | 
C#C[C@@H](O)[C@H]1O[C@@H](n2ccc(=O)c3c(N)ncnc32)[C@H](O)[C@@H]1O.C#C[C@H](O)[C@H]1O[C@@H](n2ccc(=O)c3c(N)ncnc32)[C@H](O)[C@@H]1O (mixture of isomers) | 15.3 | 17.2 | 6.1 |  |  | 
C#C[C@]1(O)[C@@H](CO)OC(n2ccc(=O)c3c(N)ncnc32)[C@@H]1O (stereo partly specified) | > 100 | > 100 | > 100 |  |  | 
C[C@]1(O)C(n2ccc(=O)c3c(N)ncnc32)O[C@H](CO)[C@H]1O (stereo partly specified) | > 100 | 85.5 | 46.7 |  |  | 
Nc1ncnc2c1c(=O)ccn2[C@H]1C[C@@H](O)[C@@H](CO)O1 | 38.9 | 68.9 | 26.6 |  |  | 
CC[C@]1(CO)OC(n2ccc(=O)c3c(N)ncnc32)[C@H](O)[C@@H]1O (stereo partly specified) | 65.1 | 96 | 36.7 |  |  | 
C[C@@H](O)[C@H]1O[C@@H](n2ccc(=O)c3c(N)ncnc32)[C@H](O)[C@@H]1O.C[C@H](O)[C@H]1O[C@@H](n2ccc(=O)c3c(N)ncnc32)[C@H](O)[C@@H]1O | 16.5 | 18.3 | 10 |  |  | 
C#C[C@@]1(O)[C@@H](CO)OC(n2ccc(=O)c3c(N)ncnc32)[C@@H]1O (stereo partly specified) | 6.45 | 2.48 | 0.68 |  |  | 
